What was measured:
[1] = system: CNE-2; experiment: Induction of cell cycle arrest in human CNE2 cells assessed as accumulation at S phase at 5 uM incubated for 24 hrs by propidium iodide staining based flow cytometry (reference value: 10.3%); assay type: functional
[2] = system: SMMC-7721; experiment: Induction of apoptosis in human SMMC7721 cells assessed as early apoptotic cells level at 5 uM incubated for 24 hrs by Annexin V-FITC/PI dual staining based flow cytometry (reference value: 1.36%); assay type: functional
Outline: (§1)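 CNE2 and SMMC-7721 cells were treated for 24 h at 0, 5, 10 or 30 µM, or at 0, 10, 20 or 50 µM depending on compound. Cells were stained with Annexin V-FITC/propidium iodide and quantified by flow cytometry. Apoptotic cells were counted as AV+/PI− (lower right) plus AV+/PI+ (upper right) quadrants.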

[3] = system: CNE-2; experiment: Induction of apoptosis in human CNE2 cells incubated for 24 hrs by Annexin V-FITC/PI dual staining based flow cytometry; assay type: functional, cell-based; outline: as §1
[4] = system: SMMC-7721; experiment: Induction of cell cycle arrest in human SMMC7721 cells assessed as accumulation at G0-G1 phase at 10 uM incubated for 24 hrs by propidium iodide staining based flow cytometry (reference value: 64.1%); assay type: functional
[5] = system: CNE-2; experiment: Induction of cell cycle arrest in human CNE2 cells assessed as accumulation at subG1 phase at 30 uM incubated for 24 hrs by propidium iodide staining based flow cytometry (reference value: 0.55%); assay type: functional
[6] = system: SMMC-7721; experiment: Induction of apoptosis in human SMMC7721 cells assessed as necrotic cells level at 30 uM incubated for 24 hrs by Annexin V-FITC/PI dual staining based flow cytometry (reference value: 2.47%); assay type: functional; outline: as §1
[7] = system: SMMC-7721; experiment: Induction of apoptosis in human SMMC7721 cells assessed as necrotic cells level at 5 uM incubated for 24 hrs by Annexin V-FITC/PI dual staining based flow cytometry (reference value: 2.47%); assay type: functional; outline: as §1
[8] = system: SMMC-7721; experiment: Induction of cell cycle arrest in human SMMC7721 cells assessed as accumulation at subG1 phase at 10 uM incubated for 24 hrs by propidium iodide staining based flow cytometry (reference value: 0.33%); assay type: functional
[9] = system: CNE-2; experiment: Induction of cell cycle arrest in human CNE2 cells assessed as accumulation at G2/M phase at 5 uM incubated for 24 hrs by propidium iodide staining based flow cytometry (reference value: 19.8%); assay type: functional
[10] = system: CNE-2; experiment: Induction of apoptosis in human CNE2 cells assessed as late apoptotic cells level at 30 uM incubated for 24 hrs by Annexin V-FITC/PI dual staining based flow cytometry (reference value: 1.37%); assay type: functional; outline: as §1
[11] = system: CNE-2; experiment: Induction of cell cycle arrest in human CNE2 cells assessed as accumulation at G0-G1 phase at 30 uM incubated for 24 hrs by propidium iodide staining based flow cytometry (reference value: 69.3%); assay type: functional
[12] = system: SMMC-7721; experiment: Induction of cell cycle arrest in human SMMC7721 cells assessed as accumulation at G2/M phase at 30 uM incubated for 24 hrs by propidium iodide staining based flow cytometry (reference value: 18.4%); assay type: functional
[13] = system: CNE-2; experiment: Induction of apoptosis in human CNE2 cells assessed as late apoptotic cells level at 5 uM incubated for 24 hrs by Annexin V-FITC/PI dual staining based flow cytometry (reference value: 1.37%); assay type: functional; outline: as §1
[14] = system: SMMC-7721; experiment: Induction of apoptosis in human SMMC7721 cells assessed as necrotic cells level at 10 uM incubated for 24 hrs by Annexin V-FITC/PI dual staining based flow cytometry (reference value: 2.47%); assay type: functional; outline: as §1
[15] = system: A549; experiment: Anticancer activity against human A549 cells assessed as reduction in cell viability incubated for 48 hrs MTT assay; assay type: functional, cell-based; conditions: A549, 48 h
Outline: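 MTT assay on human hepatocarcinoma SMMC-7721, lung carcinoma A549 and nasopharyngeal carcinoma CNE2 cells, with matrine as comparator and cisplatin as positive control. IC50 is the concentration that lowers optical density of treated cells by 50% versus untreated cells, given as the mean ± SD of three experiments.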

[16] = system: SMMC-7721; experiment: Induction of apoptosis in human SMMC7721 cells assessed as late apoptotic cells level at 5 uM incubated for 24 hrs by Annexin V-FITC/PI dual staining based flow cytometry (reference value: 0.88%); assay type: functional; outline: as §1
[17] = system: SMMC-7721; experiment: Induction of apoptosis in human SMMC7721 cells incubated for 24 hrs by Annexin V-FITC/PI dual staining based flow cytometry; assay type: functional, cell-based; outline: as §1
[18] = system: SMMC-7721; experiment: Induction of apoptosis in human SMMC7721 cells assessed as early apoptotic cells level at 10 uM incubated for 24 hrs by Annexin V-FITC/PI dual staining based flow cytometry (reference value: 1.36%); assay type: functional; outline: as §1
[19] = system: SMMC-7721; experiment: Induction of cell cycle arrest in human SMMC7721 cells assessed as accumulation at G0-G1 phase at 30 uM incubated for 24 hrs by propidium iodide staining based flow cytometry (reference value: 64.1%); assay type: functional
[20] = system: SMMC-7721; experiment: Induction of cell cycle arrest in human SMMC7721 cells assessed as accumulation at S phase at 30 uM incubated for 24 hrs by propidium iodide staining based flow cytometry (reference value: 17.2%); assay type: functional
[21] = system: SMMC-7721; experiment: Induction of apoptosis in human SMMC7721 cells assessed as viable cells level at 5 uM incubated for 24 hrs by Annexin V-FITC/PI dual staining based flow cytometry (reference value: 95.3%); assay type: functional; outline: as §1
[22] = system: SMMC-7721; experiment: Induction of cell cycle arrest in human SMMC7721 cells assessed as accumulation at S phase at 10 uM incubated for 24 hrs by propidium iodide staining based flow cytometry (reference value: 17.2%); assay type: functional
[23] = system: SMMC-7721; experiment: Induction of apoptosis in human SMMC7721 cells assessed as late apoptotic cells level at 10 uM incubated for 24 hrs by Annexin V-FITC/PI dual staining based flow cytometry (reference value: 0.88%); assay type: functional; outline: as §1
[24] = system: SMMC-7721; experiment: Induction of cell cycle arrest in human SMMC7721 cells assessed as accumulation at subG1 phase at 5 uM incubated for 24 hrs by propidium iodide staining based flow cytometry (reference value: 0.33%); assay type: functional
[25] = system: CNE-2; experiment: Induction of apoptosis in human CNE2 cells assessed as late apoptotic cells level at 10 uM incubated for 24 hrs by Annexin V-FITC/PI dual staining based flow cytometry (reference value: 1.37%); assay type: functional; outline: as §1
[26] = system: CNE-2; experiment: Induction of apoptosis in human CNE2 cells assessed as necrotic cells level at 10 uM incubated for 24 hrs by Annexin V-FITC/PI dual staining based flow cytometry (reference value: 3.43%); assay type: functional; outline: as §1
[27] = system: CNE-2; experiment: Induction of cell cycle arrest in human CNE2 cells assessed as accumulation at G0-G1 phase at 5 uM incubated for 24 hrs by propidium iodide staining based flow cytometry (reference value: 69.3%); assay type: functional
[28] = system: CNE-2; experiment: Induction of cell cycle arrest in human CNE2 cells assessed as accumulation at G2/M phase incubated for 24 hrs by propidium iodide staining based flow cytometry; assay type: functional
[29] = system: CNE-2; experiment: Induction of cell cycle arrest in human CNE2 cells assessed as accumulation at subG1 phase at 5 uM incubated for 24 hrs by propidium iodide staining based flow cytometry (reference value: 0.55%); assay type: functional
[30] = system: CNE-2; experiment: Induction of apoptosis in human CNE2 cells assessed as viable cells level at 10 uM incubated for 24 hrs by Annexin V-FITC/PI dual staining based flow cytometry (reference value: 91.6%); assay type: functional; outline: as §1
[31] = system: SMMC-7721; experiment: Induction of cell cycle arrest in human SMMC7721 cells assessed as accumulation at subG1 phase at 30 uM incubated for 24 hrs by propidium iodide staining based flow cytometry (reference value: 0.33%); assay type: functional

Compound: COc1cc(Cn2cccc2/C=C2\CC[C@@H]3[C@H]4CCCN5CCC[C@@H](CN3C2=O)[C@@H]45)cc(OC)c1
- Activity [1]: 11%
- Activity [2]: 13.8%
- Activity [3]: Dose-dependent effect
- Activity [4]: 5.61%
- Activity [5]: 4.2%
- Activity [6]: 3.67%
- Activity [7]: 4.04%
- Activity [8]: 6.61%
- Activity [9]: 29.5%
- Activity [10]: 16%
- Activity [11]: 9.89%
- Activity [12]: 79.1%
- Activity [13]: 3.17%
- Activity [14]: 6.65%
- IC50 [15]: 8.05 µM
- Activity [16]: 4.06%
- Activity [17]: Dose-dependent effect
- Activity [18]: 42%
- Activity [19]: 8.58%
- Activity [20]: 9.28%
- Activity [21]: 78.1%
- Activity [22]: 8.92%
- Activity [23]: 18.5%
- Activity [24]: 4.95%
- Activity [25]: 8.94%
- Activity [26]: 5.22%
- Activity [27]: 55.2%
- Activity [28]: Dose-dependent effect
- Activity [29]: 5.06%
- Activity [30]: 60.7%
- Activity [31]: 3.08%
